Active and inactive are the calls of the source. No cut-off for these calls is given here.
Tests used:
[1] = biological target: Insulin-degrading enzyme (Homo sapiens, UniProt P14735, E111Q); assay: Binding affinity to IDE E111Q mutant (unknown origin) using N-terminal FITC-labeled compound after 2 hrs in absence of light at 298 K by fluorescence polarization assay
In short: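 IDE-E111Q was titrated against 20 nM FITC-labelled peptide in 20 mM Tris-HCl pH 8.0, 50 mM NaCl, 1 mM TCEP and incubated 2 h at 277 K in the dark. Polarization was read at 298 K (ex 480, em 535 nm) and plotted against IDE concentration. Three independent experiments, each in duplicate.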

[2] = biological target: Insulin-degrading enzyme (Homo sapiens) (UniProt P14735); assay: Inhibition of IDE (unknown origin) assessed as potentiation of insulin-induced AKT phosphorylation in rat skeletal muscle cells at 100 uM preincubated for 10 mins followed insulin addition measured by Western blot analysis; format: cell-based
In short: (§1)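 Rat skeletal muscle cells were treated with 100 nM IDE plus peptide, for 10 min or at time points up to 24 h with 100 μM. Insulin (10 nM) was then added for 10 min. RIPA lysates were run on 10% SDS-PAGE and blotted for pAKT and AKT with GAPDH as loading control. Densitometry on three regions, two-tailed t test.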

[3] = Selectivity ratio of IC50 for NEP (unknown origin) to IC50 for mouse His-tagged IDE (42 to 1019 residues)
[4] = Drug uptake in human HeLa cells at 5 uM using FITC-labeled compound after 2 hrs at 310 K by DAPI-staining based confocal microscopy; format: ADME, cell-based
[5] = test system: HeLa; assay: Cytotoxicity against human HeLa cells assessed as reduction in cell viability at <300 uM after 24 hrs at 310 K by MTT assay; format: cell-based
In short: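 HeLa cells were grown overnight in DMEM with 10% FBS, then exposed to serial dilutions starting at 300 μM in medium with 5% FBS for 24 h at 310 K under 5% CO2. MTT was added for a further 4 h and formazan absorbance read at 490 nm. Three independent experiments in duplicate.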

[6] = Hemolytic activity against mouse RBC at 300 uM after 1 hr at 310 K; format: ADME, cell-based, Erythrocyte; conditions: mouse red blood cells (erythrocytes), read-out: Activity
In short: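 Fresh mouse red cells were washed six times and suspended at 1 × 10^8 cells/mL in PBS. Peptides at 2.3–300 μM were added for 1 h at 310 K. After centrifugation, hemoglobin in the supernatant was read at 576 nm. PBS served as 0% and 0.1% Triton X-100 as 100% lysis. Three independent experiments in duplicate.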

[7] = Metabolic stability in 25% mouse serum assessed as compound remaining at 250 uM up to 24 hrs by LC-MS analysis; format: ADME, cell-free
In short: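 Peptide at a final 250 μM in 25% mouse serum was incubated at 310 K for 0–24 h. Samples were quenched in 12% TCA in H2O/CH3CN (1:1) and chilled at 277 K for 15 min. After centrifugation, the intact peptide in the supernatant was quantified by LC–MS. Three independent experiments.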

[8] = biological target: Insulin-degrading enzyme (Homo sapiens) (UniProt P14735); assay: Inhibition of IDE (unknown origin) assessed as potentiation of insulin-induced AKT phosphorylation in rat skeletal muscle cells at 100 uM preincubated up to 12 hrs followed by insulin addition and measured after 10 mins by Western blot analysis; format: cell-based; in short: as §1
[9] = biological target: Insulin-degrading enzyme (Homo sapiens) (UniProt P14735); assay: Inhibition of IDE (unknown origin)-mediated FITC-insulin degradation in rat skeletal muscle cells at 100 uM after 10 mins at 310 K by DAPI-staining based fluorescent inverted microscopic imaging analysis; format: cell-based
In short: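 Rat skeletal muscle cells on coverslips were given 100 nM wild-type IDE and 100 μM peptide for 10 min at 310 K, then FITC-insulin for a further 10 min. Cells were washed, fixed in 4% paraformaldehyde, stained with DAPI and imaged by fluorescent inverted microscopy. Repeated three times.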

[10] = test system: Mus musculus; assay: Effect on glucose levels in lean C57BL/6J mouse at 80 mg/kg, ip administered 30 min prior to glucose stimulation measured up to 120 min […]; format: ADME, organism-based; conditions: in vivo
[11] = test system: Mus musculus; assay: Hypoglycemic activity in lean C57BL/6J mouse at 80 mg/kg, ip administered 30 min prior to insulin injection measured up to 75 mins post insulin injection by ITT; format: functional, organism-based
In short: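 Lean male mice were fasted 6 h, then given 80 mg kg−1 i.p. or PBS (n = 6) 30 min before subcutaneous insulin (0.25 U kg−1 in saline). Tail blood glucose was read at −30 to 75 min. Mean ± SEM, two-tailed t test, repeated three times.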

[12] = test system: Mus musculus; assay: Induction of insulin levels in lean C57BL/6J mouse at 80 mg/kg, ip after 30 to 120 mins post injection by ELISA; format: functional, organism-based
In short: (§2)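 Male lean C57BL/6J mice received 80 mg kg−1 i.p. (n = 5) or PBS. At 30 or 120 min, heparinized blood was taken from tail or eye socket and spun to plasma. Insulin (5 μL plasma), C-peptide, glucagon, beta-endorphin and TNF alpha (10 μL each) were measured by ultrasensitive ELISA. Mean ± SEM, two-tailed t test.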

[13] = test system: Mus musculus; assay: Effect on basal c-peptide levels in lean C57BL/6J mouse at 80 mg/kg, ip after 30 to 120 mins post injection by ELISA; format: ADME, organism-based; conditions: in vivo; in short: as §2
[14] = test system: Mus musculus; assay: Effect on basal beta-endrophins levels in lean C57BL/6J mouse at 80 mg/kg, ip after 30 to 120 mins post injection by ELISA; format: ADME, organism-based; conditions: in vivo; in short: as §2
[15] = Tmax in lean C57BL/6J mouse at 100 mg/kg, ip by LC-MS analysis; format: ADME, organism-based; conditions: in vivo
In short: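 Male lean C57BL/6J mice, 13–15 weeks old, given one i.p. dose of 100 mg kg−1 (n = 5). Tail or eye-socket blood was taken from 20 min to 43 h and spun to plasma. 30 μL plasma was mixed with 100 μL 10% TCA in H2O/CH3CN (1:1) and chilled at 277 K for 15 min. After centrifugation the peptide left in the supernatant was quantified by LC–MS. Two independent experiments.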

[16] = Absolute bioavailability in lean C57BL/6J mouse at 100 mg/kg, ip by LC-MS analysis; format: ADME, organism-based; conditions: in vivo
In short: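 Mice received the peptide by orbital i.v. injection (taken as 100%) or by i.p. injection. Plasma was sampled from 20 min to 43 h, TCA-precipitated and analysed by LC–MS. Fabc% = (AUCip × Div)/(AUCiv × Dip) × 100%. Two independent experiments.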

[17] = Drug uptake in brain parenchyma of lean C57BL/6J mouse at 40 mg/kg, iv using cy5-labeled compound by two-photon microscopic analysis; conditions: in vivo
[18] = Drug uptake in brain parenchyma of lean C57BL/6J mouse at 80 mg/kg, iv using FITC-labeled compound by two-photon microscopic analysis; conditions: in vivo

Sequence of Insulin-degrading enzyme (Homo sapiens) (P14735 whole entry): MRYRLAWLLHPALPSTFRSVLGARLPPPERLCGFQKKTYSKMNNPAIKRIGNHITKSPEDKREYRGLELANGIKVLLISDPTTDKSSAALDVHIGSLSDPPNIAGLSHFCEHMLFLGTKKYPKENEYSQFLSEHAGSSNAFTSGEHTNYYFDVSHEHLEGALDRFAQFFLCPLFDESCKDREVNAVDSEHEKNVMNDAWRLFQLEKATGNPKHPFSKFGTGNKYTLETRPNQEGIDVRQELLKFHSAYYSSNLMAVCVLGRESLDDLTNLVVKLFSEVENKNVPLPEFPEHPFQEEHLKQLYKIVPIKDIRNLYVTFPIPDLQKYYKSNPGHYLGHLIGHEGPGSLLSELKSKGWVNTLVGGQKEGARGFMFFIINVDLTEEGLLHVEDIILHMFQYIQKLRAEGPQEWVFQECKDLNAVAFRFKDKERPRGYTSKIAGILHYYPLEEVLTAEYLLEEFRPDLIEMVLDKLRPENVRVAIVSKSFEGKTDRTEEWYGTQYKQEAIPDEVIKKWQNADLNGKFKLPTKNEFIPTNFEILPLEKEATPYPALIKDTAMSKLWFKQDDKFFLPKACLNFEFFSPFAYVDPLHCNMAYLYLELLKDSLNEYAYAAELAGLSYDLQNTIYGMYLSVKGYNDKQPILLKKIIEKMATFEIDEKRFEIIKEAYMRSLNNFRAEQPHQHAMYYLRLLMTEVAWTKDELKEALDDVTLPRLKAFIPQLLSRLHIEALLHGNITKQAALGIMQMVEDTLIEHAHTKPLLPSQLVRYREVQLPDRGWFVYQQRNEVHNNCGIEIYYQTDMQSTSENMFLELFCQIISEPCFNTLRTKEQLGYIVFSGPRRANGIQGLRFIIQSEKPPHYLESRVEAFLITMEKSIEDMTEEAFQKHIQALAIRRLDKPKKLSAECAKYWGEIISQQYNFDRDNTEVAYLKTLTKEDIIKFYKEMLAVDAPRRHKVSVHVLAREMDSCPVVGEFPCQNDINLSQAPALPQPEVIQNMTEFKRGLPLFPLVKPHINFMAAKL
Sequence of Insulin-degrading enzyme (P14735 whole entry E111Q): as the sequence (P14735 whole entry) above, with E111Q counted along it

In the case of `CC(=O)N[C@@H](CCC(=O)O)C(=O)N[C@@H](Cc1c[nH]c2ccccc12)C(=O)N[C@@H](CCCNC(=N)N)C(=O)N[C@@H](Cc1ccccc1)C(=O)N[C@H]1CC(=O)NC[C@@H](C(=O)N[C@@H](CC(C)C)C(=O)N[C@@H](Cc2ccc(O)cc2)C(=O)N[C@@H](CC(C)C)C(=O)N[C@H](C(=O)N[C@@H](CS)C(=O)NCC(N)=O)C(C)C)NC(=O)[C@H](CCC(=O)O)NC(=O)[C@@H]2CCCN2C(=O)[C@H]2CCCN2C(=O)CNC1=O`, the Kd [1] is reported as 0.022 µM, the inhibition [2] is reported as “Active” and the Ratio IC50 [3] is reported as over 1000. For the same compound, the Drug uptake [4] was “Active”, the Activity [5] was “Non-Toxic” and the hemolysis at 1 h, 300 µM [6] was under 10%. For the same compound, the Stability [7] was “Unstable”, the inhibition [8] was “Active” and the inhibition [9] was “Active”. The Activity [10] was “Non-Toxic”, the Activity [11] was “Active” and the Activity [12] was “Active”. The Activity [13] was “Non-Toxic”, the Activity [14] was “Non-Toxic” and the Tmax [15] was 1.4 h. The bioavailability [16] was 83.5%, the Drug uptake [17] was “Not Active” and the Drug uptake [18] was “Not Active”.

From ChEMBL document CHEMBL4196173, “Stabilized β-Hairpin Peptide Inhibits Insulin Degrading Enzyme” (J Med Chem, 2018)
